Activity data for one molecule are collected here from ChEMBL document CHEMBL3612001, “Design and discovery of 2-(4-(1H-tetrazol-5-yl)-1H-pyrazol-1-yl)-4-(4-phenyl)thiazole derivatives as cardiotonic agents via inhibition of PDE3” (Bioorg Med Chem, 2015).

Series [1] concerns Cardiac atrium. Briefly: Cardiotonic activity in reserpine-pretreated and spontaneously beating rat atria assessed as inotropic activity by measuring contractile force at 100 uM (reference value: 100%). It counts as functional. The essentials:
(§1)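 Male Wistar rats (250–350 g) given reserpine 5 mg/kg ip 24 h before euthanasia under thiopental 80 mg/kg ip. Whole atria mounted in Krebs–Henseleit (95% O2/5% CO2, 35–37 °C, pH 7.35–7.45) at ~0.5 g resting tension, equilibrated 40–50 min. Used only if unresponsive to tyramine 1.5 μM. Compound added cumulatively (1–100 μM). Isometric force and rate recorded, six atria per compound.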

Series [2] deals with Cardiac atrium. Briefly: Toxic cardiotonic activity in reserpine-pretreated and spontaneously beating rat atria assessed as chronotropic activity by measuring contractile frequency rate at 10 uM (reference value: 100%). It is filed as toxicity. In outline:
as §1

For series [3], the system named is Mus musculus. As to the kind of experiment: Toxicity in Swiss albino mouse up to 1000 mg/kg, po dosed as single acute dose. It counts as organism-based. The conditions noted are these: in vivo.
Series [4] concerns Mus musculus. Briefly: Toxicity in Swiss albino mouse assessed as changes in mortality at 100 mg/kg, po dosed once orally for 28 days. It is filed as organism-based. The conditions noted are these: in vivo, 672 h. In outline: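 Sub-acute oral study in Swiss albino mice, 20–25 g, 3 male + 3 female per group, 7-day acclimatisation, 22 ± 5 °C, 12 h light/dark cycle, standard feed and water ad libitum. Compound dissolved in DMSO, suspended in 0.7% CMC, given orally once daily for 28 days at 0.1, 1, 10 or 100 mg/kg, against vehicle controls. Animals observed throughout; gross pathology with absolute and relative organ weights at end; n = 6.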

For series [5], the system named is Mus musculus. Briefly: Toxicity in Swiss albino mouse assessed as changes in haemoglobin level at 0.1 mg/kg, po dosed once orally for 28 days (reference value: 13.87 +/- 0.46 g/dL). It is filed as organism-based. To be noted: in vivo, 672 h.
Series [6] deals with Mus musculus. As to the kind of experiment: Toxicity in Swiss albino mouse assessed as changes in cholesterol level at 0.1 mg/kg, po dosed once orally for 28 days (reference value: 138.43 +/- 1.52 mg/dL). It counts as organism-based. To be noted: in vivo, 672 h.
Series [7] has as its system Mus musculus. As to the kind of experiment: Toxicity in Swiss albino mouse assessed as changes in creatinine level at 0.1 mg/kg, po dosed once orally for 28 days (reference value: 0.04 +/- 0.37 mg/dL). It is filed as organism-based. The conditions noted are these: in vivo, 672 h.
In series [8] the test system is Mus musculus. Briefly: Toxicity in Swiss albino mouse assessed as changes in ALP level at 0.1 mg/kg, po dosed once orally for 28 days (reference value: 132.4 +/- 6.26 U/L). It counts as organism-based. To be noted: in vivo, 672 h.
In series [9] the test system is Mus musculus. As to the kind of experiment: Toxicity in Swiss albino mouse assessed as changes in SGPT level at 0.1 mg/kg, po dosed once orally for 28 days (reference value: 41.46 +/- 17.25 U/L). It counts as organism-based. The conditions noted are these: in vivo, 672 h.
In series [10] the test system is Mus musculus. As to the kind of experiment: Toxicity in Swiss albino mouse assessed as changes in haemoglobin level at 1 mg/kg, po dosed once orally for 28 days (reference value: 13.87 +/- 0.46 g/dL). It counts as organism-based. To be noted: in vivo, 672 h.
Series [11] deals with Mus musculus. Briefly: Toxicity in Swiss albino mouse assessed as changes in total protein level at 1 mg/kg, po dosed once orally for 28 days (reference value: 3.45 +/- 0.45 […]). It is filed as organism-based. To be noted: in vivo, 672 h.
Series [12] concerns Mus musculus. Briefly: Toxicity in Swiss albino mouse assessed as changes in SGPT level at 1 mg/kg, po dosed once orally for 28 days (reference value: 41.46 +/- 17.25 U/L). It is filed as organism-based. The conditions noted are these: in vivo, 672 h.
Series [13] has as its system Mus musculus. As to the kind of experiment: Toxicity in Swiss albino mouse assessed as changes in body weight at 10 mg/kg, po dosed once orally for 28 days (reference value: 31.2 +/- 1.6g). To be noted: in vivo, 672 h. It counts as organism-based.
Series [14] relates to Mus musculus. As to the kind of experiment: Toxicity in Swiss albino mouse assessed as changes in total protein level at 10 mg/kg, po dosed once orally for 28 days (reference value: 3.45 +/- 0.45 […]). It counts as organism-based. To be noted: in vivo, 672 h.
The test system of series [15] is Mus musculus. Briefly: Toxicity in Swiss albino mouse assessed as changes in creatinine level at 10 mg/kg, po dosed once orally for 28 days (reference value: 0.04 +/- 0.37 mg/dL). It counts as organism-based. To be noted: in vivo, 672 h.
Series [16] has as its system Mus musculus. As to the kind of experiment: Toxicity in Swiss albino mouse assessed as changes in ALP level at 10 mg/kg, po dosed once orally for 28 days (reference value: 132.4 +/- 6.26 U/L). It counts as organism-based. The conditions noted are these: in vivo, 672 h.
Series [17] relates to Mus musculus. Briefly: Toxicity in Swiss albino mouse assessed as changes in SGPT level at 10 mg/kg, po dosed once orally for 28 days (reference value: 41.46 +/- 17.25 U/L). It counts as organism-based. To be noted: in vivo, 672 h.
For series [18], the system named is Mus musculus. Briefly: Toxicity in Swiss albino mouse assessed as changes in body weight at 100 mg/kg, po dosed once orally for 28 days (reference value: 31.2 +/- 1.6g). It is filed as organism-based. The conditions noted are these: in vivo, 672 h.
For series [19], the system named is Mus musculus. Briefly: Toxicity in Swiss albino mouse assessed as changes in haemoglobin level at 100 mg/kg, po dosed once orally for 28 days (reference value: 13.87 +/- 0.46 g/dL). It is filed as organism-based. The conditions noted are these: in vivo, 672 h.
Series [20] relates to Mus musculus. As to the kind of experiment: Toxicity in Swiss albino mouse assessed as changes in ALP level at 100 mg/kg, po dosed once orally for 28 days (reference value: 132.4 +/- 6.26 U/L). It is filed as organism-based. The conditions noted are these: in vivo, 672 h.
Series [21] has as its system Mus musculus. As to the kind of experiment: Toxicity in Swiss albino mouse assessed as changes in SGPT level at 100 mg/kg, po dosed once orally for 28 days (reference value: 41.46 +/- 17.25 U/L). It is filed as organism-based. The conditions noted are these: in vivo, 672 h.
Series [22] has as its system Mus musculus. Briefly: Toxicity in Swiss albino mouse assessed as changes in SGOT level at 100 mg/kg, po dosed once orally for 28 days (reference value: 112.7 +/- 10.6 U/L). It is filed as organism-based. To be noted: in vivo, 672 h.

Turning to `Fc1ccc(-c2csc(-n3cc(-c4nnn[nH]4)cn3)n2)cc1`, the Activity was 163% in the series on Cardiac atrium [1]; 114% with Cardiac atrium [2]; “Non-toxic” in the series with Mus musculus [3]; “Non-toxic” with Mus musculus [4]; 14.5 g/dL in the series with Mus musculus [5]; 125.66 mg/dL in the series with Mus musculus [6]. Besides, the Activity with Mus musculus [7] came to 0.04 mg/dL; with Mus musculus [8] it was 135.5 U/L; in the series on Mus musculus [9], 40.12 U/L; in the series on Mus musculus [10] it was 15.34 g/dL; in the series on Mus musculus [11] it was 3.64 g/dL; in the series with Mus musculus [12], 41.34 U/L. The Activity with Mus musculus [13] is 32.62 g; with Mus musculus [14], 4.12 g/dL; in the series on Mus musculus [15], 0.04 mg/dL; in the series with Mus musculus [16], 133.3 U/L; in the series on Mus musculus [17], 41.8 U/L; in the series on Mus musculus [18] it was 33 g. The Activity with Mus musculus [19] amounted to 15.24 g/dL; in the series with Mus musculus [20] it was 134.02 U/L; in the series on Mus musculus [21] it was 42.1 U/L; with Mus musculus [22], 111.6 U/L.
